Experiments:
[1] = biological target: T1, Toll-like receptor 9 (Homo sapiens) (UniProt Q9NR96); assay: Induction of TLR9-mediated human B cell proliferation assessed as [3H]thymidine uptake after 56 hrs by scintillation counting
T1 sequence (whole entry): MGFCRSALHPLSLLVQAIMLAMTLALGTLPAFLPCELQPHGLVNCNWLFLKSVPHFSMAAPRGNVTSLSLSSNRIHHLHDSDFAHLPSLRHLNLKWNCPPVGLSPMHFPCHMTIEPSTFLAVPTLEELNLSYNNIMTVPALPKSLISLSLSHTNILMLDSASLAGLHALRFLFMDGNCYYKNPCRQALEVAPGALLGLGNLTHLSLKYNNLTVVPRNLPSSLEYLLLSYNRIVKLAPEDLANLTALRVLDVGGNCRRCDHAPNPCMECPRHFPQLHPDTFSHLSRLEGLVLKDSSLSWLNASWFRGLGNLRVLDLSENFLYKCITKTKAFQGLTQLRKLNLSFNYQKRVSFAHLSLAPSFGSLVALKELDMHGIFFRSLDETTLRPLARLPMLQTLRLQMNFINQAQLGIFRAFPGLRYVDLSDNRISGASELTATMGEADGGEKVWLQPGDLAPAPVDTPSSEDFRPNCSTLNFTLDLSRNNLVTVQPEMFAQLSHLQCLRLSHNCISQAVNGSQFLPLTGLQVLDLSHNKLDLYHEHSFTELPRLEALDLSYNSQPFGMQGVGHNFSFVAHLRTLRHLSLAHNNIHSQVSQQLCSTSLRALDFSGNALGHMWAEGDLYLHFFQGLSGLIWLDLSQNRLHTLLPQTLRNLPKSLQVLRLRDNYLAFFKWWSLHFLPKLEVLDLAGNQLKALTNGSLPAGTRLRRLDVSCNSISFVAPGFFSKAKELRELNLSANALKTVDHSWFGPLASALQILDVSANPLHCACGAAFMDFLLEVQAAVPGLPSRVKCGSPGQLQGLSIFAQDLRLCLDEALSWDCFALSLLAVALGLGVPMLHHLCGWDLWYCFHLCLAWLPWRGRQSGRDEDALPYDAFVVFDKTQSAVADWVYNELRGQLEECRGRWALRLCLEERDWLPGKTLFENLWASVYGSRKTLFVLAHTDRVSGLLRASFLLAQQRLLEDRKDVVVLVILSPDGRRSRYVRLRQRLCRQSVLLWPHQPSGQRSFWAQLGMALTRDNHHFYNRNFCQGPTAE
How it was run: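 B cells were purified from human PBMCs (healthy volunteers), about 1 × 10⁵ cells, and stimulated with various agonist concentrations for 56 h. Cells were then pulsed with 0.75 μCi [³H]-thymidine and harvested 16 h later. Incorporation was counted by scintillation and reported as cpm.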

[2] = biological target: T1, Toll-like receptor 9 (Homo sapiens); assay: Induction of TLR9-mediated immune stimulation in human PBMC assessed as IL6 production at 10 ug/ml after 24 hrs by luminex multiplex assay (RVb = 0.01 ng/ml)
[3] = biological target: T1, Toll-like receptor 9 (Homo sapiens); assay: Induction of TLR9-mediated immune stimulation in human PBMC assessed as IL12 production at 10 ug/ml after 24 hrs by luminex multiplex assay (RVb = 0.00 ng/ml)
[4] = biological target: T1, Toll-like receptor 9 (Homo sapiens); assay: Induction of TLR9-mediated immune stimulation in human PBMC assessed as MIP1alpha production at 10 ug/ml after 24 hrs by luminex multiplex assay (RVb = 0.01 ng/ml)
[5] = biological target: T1, Toll-like receptor 9 (Homo sapiens); assay: Induction of TLR9-mediated immune stimulation in human PBMC assessed as MIP1alpha production at 2 ug/ml after 24 hrs by luminex multiplex assay (RVb = 0.01 ng/ml)
[6] = biological target: T2, Toll-like receptor 9 (Mus musculus) (UniProt Q9EQU3); assay: Induction of TLR9-mediated IL12 production in C57BL/6 mouse spleen cells after 24 hrs by ELISA; assay type: cell-based
T2 sequence (whole entry): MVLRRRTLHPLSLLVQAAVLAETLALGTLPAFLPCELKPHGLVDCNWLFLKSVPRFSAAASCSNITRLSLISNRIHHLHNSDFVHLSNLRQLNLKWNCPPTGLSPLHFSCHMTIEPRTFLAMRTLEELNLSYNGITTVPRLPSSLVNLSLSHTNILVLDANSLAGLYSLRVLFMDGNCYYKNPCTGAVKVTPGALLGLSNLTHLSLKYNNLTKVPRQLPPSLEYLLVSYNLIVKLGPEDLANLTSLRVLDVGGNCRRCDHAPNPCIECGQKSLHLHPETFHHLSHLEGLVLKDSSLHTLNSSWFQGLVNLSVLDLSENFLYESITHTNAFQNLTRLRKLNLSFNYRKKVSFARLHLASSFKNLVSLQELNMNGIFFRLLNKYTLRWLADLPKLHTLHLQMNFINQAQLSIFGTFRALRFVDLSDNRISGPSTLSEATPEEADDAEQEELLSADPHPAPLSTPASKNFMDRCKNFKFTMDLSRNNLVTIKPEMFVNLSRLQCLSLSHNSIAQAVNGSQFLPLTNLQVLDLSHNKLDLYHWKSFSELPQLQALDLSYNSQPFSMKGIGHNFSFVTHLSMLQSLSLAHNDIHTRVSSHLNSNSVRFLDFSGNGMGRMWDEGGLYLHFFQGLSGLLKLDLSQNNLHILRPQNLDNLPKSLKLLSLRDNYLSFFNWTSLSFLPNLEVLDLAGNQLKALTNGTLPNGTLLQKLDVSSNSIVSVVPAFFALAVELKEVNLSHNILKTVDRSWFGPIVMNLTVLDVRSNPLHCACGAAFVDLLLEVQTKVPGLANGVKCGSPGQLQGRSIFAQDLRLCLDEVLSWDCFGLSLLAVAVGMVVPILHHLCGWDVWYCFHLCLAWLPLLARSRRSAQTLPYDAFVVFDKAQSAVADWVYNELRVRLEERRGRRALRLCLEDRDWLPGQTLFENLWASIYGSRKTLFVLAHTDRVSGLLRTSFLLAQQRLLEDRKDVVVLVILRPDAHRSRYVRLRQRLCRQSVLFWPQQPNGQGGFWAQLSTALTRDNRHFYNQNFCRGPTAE
How it was run: (§1)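 C57BL/6 mouse spleen cells were cultured with agonists at 0.1, 0.3, 1, 3 and 10 μg/mL for 24 h. Secreted IL-12 and IL-6 in the supernatants were measured by ELISA. Values are averages of triplicate wells from one representative of at least two independent experiments.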

[7] = biological target: T1, Toll-like receptor 9 (Homo sapiens); assay: Induction of TLR9-mediated immune stimulation in human PBMC assessed as IP10 production at 2 ug/ml after 24 hrs by luminex multiplex assay (RVb = 0.00 ng/ml)
[8] = biological target: T1, Toll-like receptor 9 (Homo sapiens); assay: Induction of TLR9-mediated immune stimulation in human PBMC assessed as MIP1beta production at 10 ug/ml after 24 hrs by luminex multiplex assay (RVb = 0.03 +/- 0.02 ng/ml)
[9] = biological target: T1, Toll-like receptor 9 (Homo sapiens); assay: Induction of TLR9-mediated immune stimulation in human PBMC assessed as MCP1 production at 10 ug/ml after 24 hrs by luminex multiplex assay (RVb = 0.08 +/- 0.02 ng/ml)
[10] = biological target: T2, Toll-like receptor 9 (Mus musculus); assay: Induction of TLR9-mediated IL6 production in C57BL/6 mouse spleen cells after 24 hrs by ELISA; assay type: cell-based; how it was run: as §1

Compound | Activity [1] | Activity [2] [ng/mL] | Activity [3] [ng/mL] | Activity [4] [ng/mL] | Activity [5] [ng/mL] | Activity [6] | Activity [7] [ng/mL] | Activity [8] [ng/mL] | Activity [9] [ng/mL] | Activity [10]
Cc1cn([C@H]2C[C@H](OCCOCCOCCOCCOCCOCCOP(=O)(S)O[C@H]3C[C@H](n4cc(C)c(=O)[nH]c4=O)O[C@@H]3COP(=O)(S)O[C@H]3[C@@H](O)[C@H](n4ccc(N)nc4=O)O[C@@H]3COP(=O)(S)O[C@H]3C[C@H](n4cc(C)c(=O)[nH]c4=O)O[C@@H]3COP(=O)(S)O[C@H]3C[C@H](n4cc(C)c(=O)[nH]c4=O)O[C@@H]3COP(=O)(S)O[C@H]3C[C@H](n4ccc5c(=O)[nH]c(N)nc54)O[C@@H]3COP(=O)(S)O[C@H]3[C@@H](O)[C@H](n4ccc(N)nc4=O)O[C@@H]3COP(=O)(S)O[C@H]3C[C@H](n4cc(C)c(=O)[nH]c4=O)O[C@@H]3COP(=O)(S)O[C@H]3[C@@H](O)[C@H](n4cnc5c(=O)[nH]c(N)nc54)O[C@@H]3COP(=O)(S)O[C@H]3C[C@H](n4cc(C)c(=O)[nH]c4=O)O[C@@H]3COP(=O)(S)O[C@H]3[C@@H](O)[C@H](n4ccc(N)nc4=O)O[C@@H]3COP(=O)(S)O[C@H]3C[C@H](n4cc(C)c(=O)[nH]c4=O)O[C@@H]3CO)[C@@H](COP(=O)(S)O[C@H]3[C@@H](O)[C@H](n4ccc(N)nc4=O)O[C@@H]3COP(=O)(S)O[C@H]3C[C@H](n4cc(C)c(=O)[nH]c4=O)O[C@@H]3COP(=O)(S)O[C@H]3C[C@H](n4cc(C)c(=O)[nH]c4=O)O[C@@H]3COP(=O)(S)O[C@H]3C[C@H](n4ccc5c(=O)[nH]c(N)nc54)O[C@@H]3COP(=O)(S)O[C@H]3[C@@H](O)[C@H](n4ccc(N)nc4=O)O[C@@H]3COP(=O)(S)O[C@H]3C[C@H](n4cc(C)c(=O)[nH]c4=O)O[C@@H]3COP(=O)(S)O[C@H]3[C@@H](O)[C@H](n4cnc5c(=O)[nH]c(N)nc54)O[C@@H]3COP(=O)(S)O[C@H]3C[C@H](n4cc(C)c(=O)[nH]c4=O)O[C@@H]3COP(=O)(S)O[C@H]3[C@@H](O)[C@H](n4ccc(N)nc4=O)O[C@@H]3COP(=O)(S)O[C@H]3C[C@H](n4cc(C)c(=O)[nH]c4=O)O[C@@H]3CO)O2)c(=O)[nH]c1=O (stereo not given in full) | Dose-dependent effect | 0.58 | 0.19 | 0.27 | 0.05 | Dose-dependent effect | 0.03 | 0.9 | 3.31 | Dose-dependent effect
Cc1cn([C@H]2C[C@H](O[C@@H]3C[C@@H](O)C[C@@H](OP(=O)(S)O[C@H]4C[C@H](n5cc(C)c(=O)[nH]c5=O)O[C@@H]4COP(=O)(S)O[C@H]4[C@@H](O)[C@H](n5ccc(N)nc5=O)O[C@@H]4COP(=O)(S)O[C@H]4C[C@H](n5cc(C)c(=O)[nH]c5=O)O[C@@H]4COP(=O)(S)O[C@H]4C[C@H](n5cc(C)c(=O)[nH]c5=O)O[C@@H]4COP(=O)(S)O[C@H]4C[C@H](n5ccc6c(=O)[nH]c(N)nc65)O[C@@H]4COP(=O)(S)O[C@H]4[C@@H](O)[C@H](n5ccc(N)nc5=O)O[C@@H]4COP(=O)(S)O[C@H]4C[C@H](n5cc(C)c(=O)[nH]c5=O)O[C@@H]4COP(=O)(S)O[C@H]4[C@@H](O)[C@H](n5cnc6c(=O)[nH]c(N)nc65)O[C@@H]4COP(=O)(S)O[C@H]4C[C@H](n5cc(C)c(=O)[nH]c5=O)O[C@@H]4COP(=O)(S)O[C@H]4[C@@H](O)[C@H](n5ccc(N)nc5=O)O[C@@H]4COP(=O)(S)O[C@H]4C[C@H](n5cc(C)c(=O)[nH]c5=O)O[C@@H]4CO)C3)[C@@H](COP(=O)(S)O[C@H]3[C@@H](O)[C@H](n4ccc(N)nc4=O)O[C@@H]3COP(=O)(S)O[C@H]3C[C@H](n4cc(C)c(=O)[nH]c4=O)O[C@@H]3COP(=O)(S)O[C@H]3C[C@H](n4cc(C)c(=O)[nH]c4=O)O[C@@H]3COP(=O)(S)O[C@H]3C[C@H](n4ccc5c(=O)[nH]c(N)nc54)O[C@@H]3COP(=O)(S)O[C@H]3[C@@H](O)[C@H](n4ccc(N)nc4=O)O[C@@H]3COP(=O)(S)O[C@H]3C[C@H](n4cc(C)c(=O)[nH]c4=O)O[C@@H]3COP(=O)(S)O[C@H]3[C@@H](O)[C@H](n4cnc5c(=O)[nH]c(N)nc54)O[C@@H]3COP(=O)(S)O[C@H]3C[C@H](n4cc(C)c(=O)[nH]c4=O)O[C@@H]3COP(=O)(S)O[C@H]3[C@@H](O)[C@H](n4ccc(N)nc4=O)O[C@@H]3COP(=O)(S)O[C@H]3C[C@H](n4cc(C)c(=O)[nH]c4=O)O[C@@H]3CO)O2)c(=O)[nH]c1=O (stereo not given in full) | Dose-dependent effect | 0.89 | 0.21 | 0.76 | 0.05 | Dose-dependent effect | 0.01 | 2.45 | 9.5 | Dose-dependent effect

— ChEMBL document CHEMBL1157912, “Impact of nature and length of linker incorporated in agonists on toll-like receptor 9-mediated immune responses” (J Med Chem, 2010)
